Experiments:
Assay type in all cases: functional
[1] = tested on: NCI-H460; assay: Cytotoxicity against human NCI-H460 cells
How it was run: (§1)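 Tested in a 60-cell-line human tumor panel screen; the read-out is growth inhibition, reported as GI50 for each cell line.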

[2] = Cytotoxicity against human HCT15 cells; how it was run: as §1
[3] = tested on: DU-145; assay: Cytotoxicity against human DU145 cells; how it was run: as §1
[4] = tested on: SF-268; assay: Cytotoxicity against human SF268 cells; how it was run: as §1
[5] = tested on: HCT-116; assay: Cytotoxicity against human HCT116 cells; how it was run: as §1
[6] = Cytotoxicity against human OVCAR3 cells; how it was run: as §1
[7] = tested on: BT-549; assay: Cytotoxicity against human BT549 cells; how it was run: as §1
[8] = tested on: SF-539; assay: Cytotoxicity against human SF539 cells; how it was run: as §1
[9] = tested on: HL-60(TB); assay: Cytotoxicity against human HL-60(TB) cells
How it was run: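 Tested within the NCI 60-cell-line screen, with GI50 as the read-out. Values are the average of two independent experiments. The lowest concentration tested was 10 nM.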

[10] = tested on: SNB-75; assay: Cytotoxicity against human SNB75 cells
How it was run: (§2)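 Cell line run as part of the 60-cell-line screening panel; growth inhibition was reported as a GI50 for each line.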

[11] = tested on: U-251; assay: Cytotoxicity against human U251 cells; how it was run: as §2
[12] = tested on: K562; assay: Cytotoxicity against human K562 cells; how it was run: as §1
[13] = Cytotoxicity against human UO31 cells; how it was run: as §2
[14] = tested on: T47D; assay: Cytotoxicity against human T47D cells; how it was run: as §2
[15] = tested on: MDA-MB-435; assay: Cytotoxicity against human MDA-MB-435 cells; how it was run: as §1
[16] = Cytotoxicity against human OVCAR8 cells; how it was run: as §1
[17] = tested on: IGROV-1; assay: Cytotoxicity against human IGROV1 cells; how it was run: as §1
[18] = tested on: CAKI-1; assay: Cytotoxicity against human Caki1 cells; how it was run: as §1
[19] = tested on: NCI-H23; assay: Cytotoxicity against human NCI-H23 cells; how it was run: as §1
[20] = tested on: HCC 2998; assay: Cytotoxicity against human HCC2998 cells; how it was run: as §1
[21] = tested on: RXF 393; assay: Cytotoxicity against human RXF393 cells; how it was run: as §1
[22] = tested on: MOLT-4; assay: Cytotoxicity against human MOLT4 cells; how it was run: as §1
[23] = tested on: ACHN; assay: Cytotoxicity against human ACHN cells; how it was run: as §1
[24] = tested on: SK-MEL-2; assay: Cytotoxicity against human SK-MEL-2 cells; how it was run: as §1
[25] = tested on: SF-295; assay: Cytotoxicity against human SF295 cells; how it was run: as §1
[26] = Cytotoxicity against human EKVX cells; how it was run: as §1
[27] = tested on: A549; assay: Cytotoxicity against human A549 cells; how it was run: as §1
[28] = tested on: KM12; assay: Cytotoxicity against human KM12 cells; how it was run: as §1
[29] = tested on: M14; assay: Cytotoxicity against human M14 cells; how it was run: as §1
[30] = tested on: TK-10; assay: Cytotoxicity against human TK10 cells; how it was run: as §2
[31] = Cytotoxicity against human OVCAR5 cells; how it was run: as §1
[32] = Cytotoxicity against human OVCAR4 cells; how it was run: as §1
[33] = tested on: NCI-H226; assay: Cytotoxicity against human NCI-H226 cells; how it was run: as §1
[34] = tested on: 786-0; assay: Cytotoxicity against human 786-0 cells; how it was run: as §1
[35] = Cytotoxicity against human UACC257 cells; how it was run: as §2
[36] = tested on: SK-OV-3; assay: Cytotoxicity against human SKOV3 cells; how it was run: as §1
[37] = tested on: LOX IMVI; assay: Cytotoxicity against human LOXIMVI cells; how it was run: as §1
[38] = tested on: HT-29; assay: Cytotoxicity against human HT-29 cells; how it was run: as §1
[39] = tested on: MCF7; assay: Cytotoxicity against human MCF7 cells; how it was run: as §1
[40] = tested on: A498; assay: Cytotoxicity against human A498 cells; how it was run: as §1
[41] = tested on: MDA-MB-231; assay: Cytotoxicity against human MDA-MB-231 cells; how it was run: as §1
[42] = Cytotoxicity against human NCI-ADR-RES cells; how it was run: as §1
[43] = tested on: SN12C; assay: Cytotoxicity against human SN12C cells; how it was run: as §1
[44] = read-out: pLC50 (the source's name) (converted)

Question: What does the source list for COc1cc(/C=C/c2cc(O)c3c(CC=C(C)C)c[nH]c3c2)cc2c1O[C@]1(C)CC[C@@H](O)C(C)(C)[C@H]1C2?
Answer: GI50 [1]: 0.417 µM; CC50 [1, 44]: 50.1 µM; TGI ([1]; read-out: pTGI (converted)): 50.1 µM; GI50 ([2]; HCT-15): 0.17 µM; CC50 ([2]; HCT-15, read-out: pLC50 (the source's name) (converted)): 50.1 µM; TGI ([2]; HCT-15, read-out: pTGI (converted)): 1.55 µM; GI50 [3]: 3.55 µM; LC50 (50% lethal concentration) [3]: 50.1 µM; TGI ([3]; read-out: pTGI (converted)): 50.1 µM; GI50 [4]: 1.02 µM; CC50 [4, 44]: 50.1 µM; TGI ([4]; read-out: pTGI (converted)): 50.1 µM; GI50 [5]: 3.24 µM; CC50 [5, 44]: 50.1 µM; TGI ([5]; read-out: pTGI (converted)): 50.1 µM; GI50 ([6]; OVCAR-3): 13.5 µM; CC50 ([6]; OVCAR-3, read-out: pLC50 (the source's name) (converted)): 50.1 µM; TGI ([6]; OVCAR-3, read-out: pTGI (converted)): 50.1 µM; GI50 [7]: 0.107 µM; CC50 [7, 44]: 50.1 µM; TGI ([7]; read-out: pTGI (converted)): 13.2 µM; GI50 [8]: 0.0407 µM; CC50 [8, 44]: 2.95 µM; TGI ([8]; read-out: pTGI (converted)): 0.257 µM; GI50 [9]: 0.251 µM; CC50 [9, 44]: 50.1 µM; TGI ([9]; read-out: pTGI (converted)): 18.6 µM; GI50 [10]: 0.055 µM; CC50 [10, 44]: 50.1 µM; TGI ([10]; read-out: pTGI (converted)): 50.1 µM; GI50 [11]: 0.151 µM; CC50 [11, 44]: 50.1 µM; TGI ([11]; read-out: pTGI (converted)): 50.1 µM; GI50 [12]: 0.224 µM; CC50 [12, 44]: 50.1 µM; TGI ([12]; read-out: pTGI (converted)): 7.76 µM; GI50 ([13]; UO-31): 0.269 µM; LC50 ([13]; UO-31): 50.1 µM; TGI ([13]; UO-31, read-out: pTGI (converted)): 1.48 µM; GI50 [14]: 5.25 µM; CC50 [14, 44]: 50.1 µM; TGI ([14]; read-out: pTGI (converted)): 31.6 µM; GI50 [15]: 0.676 µM; CC50 [15, 44]: 50.1 µM; TGI ([15]; read-out: pTGI (converted)): 50.1 µM; GI50 ([16]; OVCAR-8): 12.9 µM; CC50 ([16]; OVCAR-8, read-out: pLC50 (the source's name) (converted)): 50.1 µM; TGI ([16]; OVCAR-8, read-out: pTGI (converted)): 50.1 µM; GI50 [17]: 0.417 µM; CC50 [17, 44]: 50.1 µM; TGI ([17]; read-out: pTGI (converted)): 50.1 µM; GI50 [18]: 0.263 µM; LC50 [18]: 50.1 µM; TGI ([18]; read-out: pTGI (converted)): 50.1 µM; GI50 [19]: 0.427 µM; CC50 [19, 44]: 50.1 µM; TGI ([19]; read-out: pTGI (converted)): 22.4 µM; GI50 [20]: 3.02 µM; CC50 [20, 44]: 50.1 µM; TGI ([20]; read-out: pTGI (converted)): 50.1 µM; GI50 [21]: 0.0447 µM; LC50 [21]: 12.9 µM; TGI ([21]; read-out: pTGI (converted)): 0.457 µM; GI50 [22]: 0.17 µM; CC50 [22, 44]: 50.1 µM; TGI ([22]; read-out: pTGI (converted)): 50.1 µM; GI50 [23]: 1.48 µM; LC50 (concentration killing 50% of cells) [23]: 50.1 µM; TGI ([23]; read-out: pTGI (converted)): 50.1 µM; GI50 [24]: 0.269 µM; CC50 [24, 44]: 50.1 µM; TGI ([24]; read-out: pTGI (converted)): 50.1 µM; GI50 ([25]; read-out: GI50): < 0.021 µM; GI50 ([25]; read-out: pGI50 (converted)): 0.0316 µM; CC50 [25, 44]: 0.513 µM; TGI ([25]; read-out: pTGI (converted)): 0.135 µM; GI50 [26]: 1.07 µM; CC50 [26, 44]: 50.1 µM; TGI ([26]; read-out: pTGI (converted)): 50.1 µM; GI50 [27]: 1.7 µM; CC50 [27, 44]: 50.1 µM; TGI ([27]; read-out: pTGI (converted)): 50.1 µM; GI50 [28]: 0.275 µM; TGI ([28]; read-out: pTGI (converted)): 1.12 µM; GI50 [29]: 0.251 µM; TGI ([29]; read-out: pTGI (converted)): 1.02 µM; GI50 [30]: 7.76 µM; LC50 [30]: 50.1 µM; TGI ([30]; read-out: pTGI (converted)): 50.1 µM; GI50 ([31]; OVCAR-5): 15.1 µM; CC50 ([31]; OVCAR-5, read-out: pLC50 (the source's name) (converted)): 50.1 µM; TGI ([31]; OVCAR-5, read-out: pTGI (converted)): 50.1 µM; GI50 ([32]; OVCAR-4): 5.25 µM; CC50 ([32]; OVCAR-4, read-out: pLC50 (the source's name) (converted)): 50.1 µM; TGI ([32]; OVCAR-4, read-out: pTGI (converted)): 50.1 µM; GI50 [33]: 4.37 µM; CC50 [33, 44]: 50.1 µM; TGI ([33]; read-out: pTGI (converted)): 50.1 µM; GI50 [34]: 0.0851 µM; LC50 (concentration killing 50% of cells) [34]: 50.1 µM; TGI ([34]; read-out: pTGI (converted)): 0.501 µM; GI50 ([35]; UACC-257): 1.23 µM; CC50 ([35]; UACC-257, read-out: pLC50 (the source's name) (converted)): 50.1 µM; TGI ([35]; UACC-257, read-out: pTGI (converted)): 50.1 µM; GI50 [36]: 3.55 µM; LC50 [36]: 50.1 µM; TGI ([36]; read-out: pTGI (converted)): 32.4 µM; GI50 [37]: 0.2 µM; CC50 [37, 44]: 50.1 µM; TGI ([37]; read-out: pTGI (converted)): 1.17 µM; GI50 [38]: 0.132 µM; CC50 [38, 44]: 50.1 µM; TGI ([38]; read-out: pTGI (converted)): 2 µM; GI50 [39]: 0.355 µM; LC50 [39]: 50.1 µM; TGI ([39]; read-out: pTGI (converted)): 3.63 µM; GI50 [40]: 0.129 µM; CC50 [40, 44]: 50.1 µM; TGI ([40]; read-out: pTGI (converted)): 0.724 µM; GI50 [41]: 0.724 µM; LC50 [41]: 50.1 µM; TGI ([41]; read-out: pTGI (converted)): 50.1 µM; GI50 [42]: 8.51 µM; CC50 [42, 44]: 50.1 µM; TGI ([42]; read-out: pTGI (converted)): 50.1 µM; GI50 [43]: 12 µM; LC50 [43]: 50.1 µM; TGI ([43]; read-out: pTGI (converted)): 50.1 µM

Reference: ChEMBL document CHEMBL3232844, “Synthesis and structure activity relationships of schweinfurthin indoles” (2014)
